Screening results deposited in PubChem BioAssay by several laboratories.
A selection: hits, their analogues and other compounds. The true share with any hit is near 3.4%.
ANO1 block: mouse TMEM16A channel inhibition, primary screen; AID 588511; hit rate 1.2% among 310,000; Q8BHY3; normalized B-score (activity score, 25-100; higher = stronger inhibition) at 10 µM; HEK293 TMEM16A/YFP iodide influx fluorescence, ionomycin;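 active = ratio plate-corrected score three or more library SD toward inhibition, starting fluorescence score within five deviations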;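 also: score derived from kinetic fluorescence span divided by baseline fluorescence per well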
Target sequence (Q8BHY3 whole entry, looked up): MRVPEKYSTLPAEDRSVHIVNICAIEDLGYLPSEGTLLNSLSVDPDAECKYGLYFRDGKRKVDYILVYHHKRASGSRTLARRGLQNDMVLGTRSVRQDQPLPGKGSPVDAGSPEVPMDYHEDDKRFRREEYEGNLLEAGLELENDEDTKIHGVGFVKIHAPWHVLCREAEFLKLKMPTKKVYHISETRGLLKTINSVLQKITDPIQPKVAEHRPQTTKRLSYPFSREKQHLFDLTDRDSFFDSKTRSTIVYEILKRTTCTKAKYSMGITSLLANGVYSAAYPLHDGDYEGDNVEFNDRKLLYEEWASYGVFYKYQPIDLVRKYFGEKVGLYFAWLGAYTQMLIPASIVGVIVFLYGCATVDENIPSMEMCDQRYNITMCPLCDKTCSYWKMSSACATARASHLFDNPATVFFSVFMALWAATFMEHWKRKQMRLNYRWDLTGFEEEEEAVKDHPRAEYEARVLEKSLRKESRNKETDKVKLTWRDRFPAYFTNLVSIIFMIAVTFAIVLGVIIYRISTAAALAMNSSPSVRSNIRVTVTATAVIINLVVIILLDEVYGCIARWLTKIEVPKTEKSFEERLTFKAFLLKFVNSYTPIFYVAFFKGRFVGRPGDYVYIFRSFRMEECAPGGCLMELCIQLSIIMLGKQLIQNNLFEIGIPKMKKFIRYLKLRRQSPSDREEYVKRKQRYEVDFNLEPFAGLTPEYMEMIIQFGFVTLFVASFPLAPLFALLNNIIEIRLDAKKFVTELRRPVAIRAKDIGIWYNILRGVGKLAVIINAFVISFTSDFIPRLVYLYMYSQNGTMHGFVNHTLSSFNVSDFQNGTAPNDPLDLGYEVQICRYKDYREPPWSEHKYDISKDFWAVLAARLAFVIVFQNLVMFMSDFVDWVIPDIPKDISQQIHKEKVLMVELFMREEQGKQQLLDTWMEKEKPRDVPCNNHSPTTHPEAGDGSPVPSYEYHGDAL
IMP-1 inh: blocks Pseudomonas aeruginosa IMP-1 metallo-beta-lactamase; purified IMP-1, nitrocefin hydrolysis, epi-absorbance fluorescence; inhibition, % at 5.6 µM; hit rate 0.45% among 290,000; AID 1556;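 active = inhibition above the mean plus 3 SD of all compounds in the same screening run, cut at about 4.5% in these data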;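 also: 0% = IMP-1 with DMSO and 100% = DMSO wells lacking enzyme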
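Assay system: purified recombinant IMP-1 beta-lactamase. Input: IMP-1 0.2 nM before substrate addition. Buffer or medium: Zinc- and detergent-supplemented HEPES buffer, pH 7.1. Schedule: 25 °C, 15 min preincubation, 25 min reaction. Signal: Epi-absorbance fluorescence, 480 nm excitation, 530 nm emission. Evaluation: percent inhibition from optical density relative to buffer-blank wells.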
ANO1 activ: activators or potentiators of mouse TMEM16A chloride channel; Q8BHY3; HEK293 TMEM16A/YFP-H148Q/I152L, iodide quench fluorescence; hits give low values; B-score at 10 µM; hit rate 0.3% among 340,000;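 active = fluorescence-ratio B-score plate-corrected deviation score at least 3 library SD below zero, with starting fluorescence score within 5 deviations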;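 also: channel opened by trigger with iodide after compound preincubation; score built on the fluorescence ratio of max minus min over baseline; more negative score means more quench and so TMEM16A activation or potentiation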
CHT inh: inhibitors of human choline transporter CHT; AID 488975; hit rate 0.86% among 310,000; CHT-expressing cells, membrane potential dye, choline response; hits give low values; B-score at 10 µM; Q9GZV3;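 active = B-score over 3 SD under the library average, and starting fluorescence ratio not unusually high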;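 also: choline stimulus applied at its EC90 after an EC20 pre-addition; B-score computed on integrated fluorescence ratio after choline addition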
CHT PAM: allosteric activators of human choline transporter CHT; Q9GZV3; hit rate 0.49% among 310,000; B-score at 10 µM; CHT-expressing cells, membrane potential dye, choline EC20; hits give high values; LV-AA mutant CHT in HEK293 cells;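 active = initial fluorescence not abnormally high and integrated response B-score, plate-corrected, over 3 SD above library mean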
VIM-2 inhibitor: inhibitors of Pseudomonas aeruginosa VIM-2 metallo-beta-lactamase. AID 1527. hit rate 0.89% among 290,000. purified VIM-2, nitrocefin hydrolysis, epi-absorbance fluorescence. inhibition, % at 5.6 µM;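 active = inhibition above the mean of all tested compounds plus 3 SD, cutoff set per screening run, cut at about 7.5% in these data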;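 also: red hydrolysis product quenches plate fluorescence so inhibitors raise well fluorescence; 0% = enzyme with DMSO and 100% = DMSO without enzyme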
CHT block conf: human CHT inhibition, confirmatory screen; shares compounds with CHT inh; CHT-expressing cells, choline membrane potential dye; LV-to-AA substituted CHT, HEK293 cells; CHT activity remaining % of control (hits give low values), % at 10 µM; hit rate 70% among 2,400;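 active = choline transporter activity left, mean of duplicates at 10 µM, below buffer-only control mean minus 3 SD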;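 also: depolarization triggered by choline at its EC90 following an EC20 pre-addition; 0% = hemicholinium-3 full block and 100% = buffer-only control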
HEK293 CHT ctr: activity in parental HEK293 cells lacking CHT; shares compounds with CHT inh; membrane potential dye, choline response; active = decrease or increase beyond buffer ±3SD; membrane potential ratio readout (active if shifted either direction beyond buffer ±3SD; no single direction) at 10 µM; hit rate 4% among 2,400; AID 493222;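 also: parental cells lack the transporter so any hit is non-specific; ratio is peak minus trough fluorescence over baseline after EC90 choline challenge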
An asterisk follows results filed as active.

How did O=C(O)CC(NC(=O)C1c2ccccc2Oc2ccccc21)c1ccc(OC2CCCC2)cc1 (configuration not stated) do in these assays?
ANO1 block: inactive; IMP-1 inh: -2; ANO1 activ: inactive; CHT inh: -5.2*; CHT PAM: inactive; VIM-2 inhibitor: -1; CHT block conf: inactive; HEK293 CHT ctr: inactive

What do the screens show for `CCC(=O)NC(=S)Nc1ccc(NC(=O)COc2ccc(Cl)c(C)c2)cc1`?
ANO1 block: inactive; IMP-1 inh: 3; ANO1 activ: inactive; CHT inh: inactive; CHT PAM: inactive; VIM-2 inhibitor: -1

Results for Cn1c(SCc2ccc(C#N)cc2Cl)nc2ccccc21 ?
ANO1 block: inactive; IMP-1 inh: -6; ANO1 activ: inactive; CHT inh: -11*; CHT PAM: inactive; VIM-2 inhibitor: -1; CHT block conf: 3.8%*; HEK293 CHT ctr: inactive

How did COc1ccc(NC(=O)c2sc3nc(-c4cccnc4)ccc3c2N)cc1 do in these assays?
ANO1 block: inactive; IMP-1 inh: -3; ANO1 activ: inactive; CHT inh: inactive; CHT PAM: inactive; VIM-2 inhibitor: 0

Results for COc1ccc(C2=Nn3c(nnc3C3CCCCC3)SC2)cc1OC ?
ANO1 block: inactive; IMP-1 inh: -3; ANO1 activ: inactive; CHT inh: -6.8*; CHT PAM: inactive; VIM-2 inhibitor: 0; CHT block conf: 52%*; HEK293 CHT ctr: inactive

Results for Cc1cc(SCC(=O)Nc2cccc(S(=O)(=O)NC3=NCCCCC3)c2)c(C)cc1Br ?
ANO1 block: inactive; IMP-1 inh: -5; ANO1 activ: inactive; CHT inh: -5*; CHT PAM: inactive; VIM-2 inhibitor: -3; CHT block conf: inactive; HEK293 CHT ctr: inactive

Results for O=C(Oc1ccccc1C(=O)N1CCOCC1)c1ccc(F)cc1 ?
ANO1 block: inactive; IMP-1 inh: -3; ANO1 activ: inactive; CHT inh: -8.2*; CHT PAM: inactive; VIM-2 inhibitor: -1; CHT block conf: inactive; HEK293 CHT ctr: inactive

What do the screens show for `O=C(/C=C/c1ccccc1)NCCSCc1ccc(Cl)cc1`?
ANO1 block: inactive; IMP-1 inh: -1; ANO1 activ: inactive; CHT inh: inactive; CHT PAM: inactive; VIM-2 inhibitor: -1

What do the screens show for `CCCc1cc(=O)[nH]c(SCc2nc3ccccc3s2)n1`?
ANO1 block: inactive; IMP-1 inh: -1; ANO1 activ: inactive; CHT inh: -5*; CHT PAM: inactive; VIM-2 inhibitor: 2; CHT block conf: 66%*; HEK293 CHT ctr: inactive

What do the screens show for `CCc1ccc(C(C)NC(=S)NC2CCCCC2)cc1` (configuration not stated)?
ANO1 block: inactive; IMP-1 inh: -3; ANO1 activ: inactive; CHT inh: -8.1*; CHT PAM: inactive; VIM-2 inhibitor: -6; CHT block conf: 49%*; HEK293 CHT ctr: inactive

Results for CCCCN1CC(=O)N2[C@H](c3ccc(Cl)cc3)[C@@H]3C(=O)N(CC)C(=O)[C@@H]3[C@]2(Cc2ccccc2)C1=O ?
ANO1 block: inactive; IMP-1 inh: -1; ANO1 activ: inactive; CHT inh: inactive; CHT PAM: inactive; VIM-2 inhibitor: -1

Results for COc1ccc2ncc(S(=O)(=O)c3ccccc3)c(N3CCC4(CC3)OCCO4)c2c1 ?
ANO1 block: inactive; IMP-1 inh: -1; ANO1 activ: inactive; CHT inh: -5.9*; CHT PAM: inactive; VIM-2 inhibitor: 0; CHT block conf: 52%*; HEK293 CHT ctr: inactive

Results for CCOC(=O)c1c(NC(=O)CSc2nnc(-c3ccccc3)n2CC)sc(C(C)=O)c1C ?
ANO1 block: inactive; IMP-1 inh: -3; ANO1 activ: inactive; CHT inh: -5.3*; CHT PAM: inactive; VIM-2 inhibitor: 2; CHT block conf: inactive; HEK293 CHT ctr: inactive

How did COc1ccc(Cn2c(=O)c3[nH]cnc3n(-c3ccccc3C)c2=O)cc1 do in these assays?
ANO1 block: inactive; IMP-1 inh: -1; ANO1 activ: inactive; CHT inh: -5.5*; CHT PAM: inactive; VIM-2 inhibitor: -2; CHT block conf: 56%*; HEK293 CHT ctr: inactive

What do the screens show for `CC1CN(S(=O)(=O)c2ccc(C(=O)N3CCc4ccccc43)cc2)CC(C)O1` (configuration not stated)?
ANO1 activ: inactive

What do the screens show for `Cc1nn(CC(=O)Nc2ccc(N3CCOCC3)cc2)c(C)c1[N+](=O)[O-]`?
ANO1 activ: inactive

Results for CCCC1(CCC)NC(=O)N(CC(=O)Nc2ccc3c(c2)OCCO3)C1=O ?
ANO1 activ: inactive

What do the screens show for `CCN(CC(=O)Nc1ccc(S(=O)(=O)N2CCCCC2)cc1)Cc1ccccc1`?
ANO1 block: inactive; ANO1 activ: inactive; CHT inh: inactive; CHT PAM: inactive

What do the screens show for `COc1ccc(Cl)cc1NC(=O)CSc1sc2c(O)cc(=O)[nH]c2c1C#N`?
ANO1 block: inactive; IMP-1 inh: 0; ANO1 activ: inactive; CHT inh: inactive; CHT PAM: inactive; VIM-2 inhibitor: 0

How did O=C(CSc1nc(C(F)(F)F)cc(=O)[nH]1)Nc1cccc2ccccc12 do in these assays?
ANO1 block: inactive; ANO1 activ: inactive; CHT inh: -5.4*; CHT PAM: inactive; CHT block conf: 40%*; HEK293 CHT ctr: inactive

What do the screens show for `CC1(C2CC2)NC(=O)N(CC(=O)NCc2ccc(Cl)cc2Cl)C1=O` (configuration not stated)?
ANO1 activ: inactive

What do the screens show for `CCN(Cc1ccncc1)C(=O)c1cc(COc2ccc(F)cc2Cl)on1`?
ANO1 block: inactive; IMP-1 inh: -1; ANO1 activ: inactive; CHT inh: -5.7*; CHT PAM: inactive; VIM-2 inhibitor: 0; CHT block conf: 49%*; HEK293 CHT ctr: inactive

What do the screens show for `Cc1ccc(C(=O)C[n+]2cc(Br)cc(Br)c2)cc1`?
ANO1 block: inactive; IMP-1 inh: -3; ANO1 activ: inactive; CHT inh: -13*; CHT PAM: inactive; VIM-2 inhibitor: 0; CHT block conf: 21%*; HEK293 CHT ctr: inactive
